Values after ≈ are worked out from the molar mass of the structure shown.
Tests used:
Type in all cases: functional
Candida parapsilosis [1] = assay: Antimicrobial activity against Candida parapsilosis after 72 hrs by broth microdilution method; conditions: Lodderomyces parapsilosis
Procedure, shortened: (§1)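 MFC: after MIC reading, a sample from each well was plated on Sabouraud dextrose agar and incubated 72 h at 35 °C. MFC was taken as the minimum concentration killing >99% of the original inoculum. The MIC step was NCCLS broth microdilution in MOPS-buffered RPMI 1640 (pH 7.0), with 2 ×10⁴ cells/mL, overnight at 35 °C.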

Pichia kudriavzevii [2] = assay: Antimicrobial activity against Candida krusei by broth microdilution method
Procedure, shortened: (§2)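 MIC by NCCLS broth microdilution. Medium was RPMI 1640 with L-glutamine, buffered with 0.165 M MOPS at pH 7.0. Twofold drug dilutions ran 0.008–200 mg/L. Inoculum was set spectrophotometrically to 10⁶ CFU/mL, then diluted in medium to 2 ×10⁴ cells/mL. Plates were incubated overnight at 35 °C in humid air, agitated, and read visually and at 450 nm.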

Candida albicans [3] = assay: Antimicrobial activity against Candida albicans ATCC 10231 by broth microdilution method; procedure, shortened: as §2
Pichia kudriavzevii [4] = assay: Antimicrobial activity against Candida krusei after 72 hrs by broth microdilution method; procedure, shortened: as §1
Nakaseomyces glabratus [5] = assay: Antimicrobial activity against Candida glabrata after 72 hrs by broth microdilution method; procedure, shortened: as §1
Nakaseomyces glabratus [6] = assay: Antimicrobial activity against Candida glabrata by broth microdilution method; procedure, shortened: as §2
Candida parapsilosis [7] = assay: Antimicrobial activity against Candida parapsilosis by broth microdilution method; conditions: Lodderomyces parapsilosis; procedure, shortened: as §2
Candida albicans [8] = assay: Antimicrobial activity against Candida albicans ATCC 10231 after 72 hrs by broth microdilution method; conditions: ATCC 10231, 72 h; procedure, shortened: as §1

Row | MIC (Pichia kudriavzevii [2]) [µg/mL] | MIC (Candida albicans [3]) [µg/mL] | MIC (Nakaseomyces glabratus [6]) [µg/mL] | MIC (Candida parapsilosis [7]) [µg/mL] | Structure (SMILES) | MFC (Candida parapsilosis [1]) [µg/mL] | MFC (Pichia kudriavzevii [4]) [µg/mL] | MFC (Nakaseomyces glabratus [5]) [µg/mL] | MFC (Candida albicans [8]) [µg/mL]
1 | 50 (≈ 138 µM) | 6.25 (≈ 17.3 µM) | 12.5 (≈ 34.6 µM) | 25 (≈ 69.2 µM) | CCOC(=O)c1cc(-c2ccc(OC)cc2)[nH]c1NNC(=O)CCOC | 100 (≈ 277 µM) | 100 (≈ 277 µM) | 100 (≈ 277 µM) | 6.25 (≈ 17.3 µM)
2 | 50 (≈ 145 µM) | 12.5 (≈ 36.2 µM) | > 100 | 12.5 (≈ 36.2 µM) | CCCC(=O)NNc1[nH]c(-c2ccc(OC)cc2)cc1C(=O)OCC | > 100 | 100 (≈ 290 µM) | > 100 | 12.5 (≈ 36.2 µM)
3 | 12.5 (≈ 41.5 µM) | 3.12 (≈ 10.4 µM) | 6.25 (≈ 20.7 µM) | 6.25 (≈ 20.7 µM) | CCOC(=O)c1cc(-c2ccccc2)[nH]c1NNC(=O)CC | 25 (≈ 83 µM) | 25 (≈ 83 µM) | 12.5 (≈ 41.5 µM) | 12.5 (≈ 41.5 µM)
4 | 25 (≈ 75.4 µM) | 3.12 (≈ 9.42 µM) | 6.25 (≈ 18.9 µM) | 12.5 (≈ 37.7 µM) | CCOC(=O)c1cc(-c2ccc(OC)cc2)[nH]c1NNC(=O)CC | 25 (≈ 75.4 µM) | 100 (≈ 302 µM) | 12.5 (≈ 37.7 µM) | 12.5 (≈ 37.7 µM)
5 | > 100 | > 100 | > 100 | > 100 | CCCC(=O)NNc1[nH]c(-c2ccc(Cl)cc2)cc1C(=O)OCC | > 100 | > 100 | > 100 | > 100
6 | > 100 | > 100 | > 100 | 25 (≈ 75.9 µM) | CCCC(=O)NNc1[nH]c(-c2ccc(C)cc2)cc1C(=O)OCC | > 100 | > 100 | > 100 | > 100
7 | 100 (≈ 302 µM) | 6.25 (≈ 18.9 µM) | 3.12 (≈ 9.42 µM) | 100 (≈ 302 µM) | CCOC(=O)NNc1[nH]c(-c2ccc(C)cc2)cc1C(=O)OCC | > 100 | > 100 | 25 (≈ 75.4 µM) | 6.25 (≈ 18.9 µM)

Continued, compound first:

Row | Structure (SMILES) | MIC (Pichia kudriavzevii [2]) [µg/mL] | MIC (Candida albicans [3]) [µg/mL] | MIC (Nakaseomyces glabratus [6]) [µg/mL] | MIC (Candida parapsilosis [7]) [µg/mL] | MFC (Candida parapsilosis [1]) [µg/mL] | MFC (Pichia kudriavzevii [4]) [µg/mL] | MFC (Nakaseomyces glabratus [5]) [µg/mL] | MFC (Candida albicans [8]) [µg/mL]
8 | CCOC(=O)c1cc(-c2ccccc2)[nH]c1NNC(=O)Cc1ccc(OC)cc1 | 50 (≈ 127 µM) | > 100 | > 100 | 50 (≈ 127 µM) | > 100 | > 100 | > 100 | > 100
9 | CCOC(=O)c1cc(-c2ccccc2)[nH]c1NNC(=O)CCOC | 12.5 (≈ 37.7 µM) | 3.12 (≈ 9.42 µM) | 6.25 (≈ 18.9 µM) | 6.25 (≈ 18.9 µM) | 25 (≈ 75.4 µM) | 50 (≈ 151 µM) | 25 (≈ 75.4 µM) | 6.25 (≈ 18.9 µM)
10 | CC(=O)NNc1[nH]c(-c2ccccc2)cc1C#N | 3.12 (≈ 13 µM) | 3.12 (≈ 13 µM) | 6.25 (≈ 26 µM) | 3.12 (≈ 13 µM) | 12.5 (≈ 52 µM) | 6.25 (≈ 26 µM) | 12.5 (≈ 52 µM) | 3.12 (≈ 13 µM)
11 | CCOC(=O)c1cc(-c2ccc(C)cc2)[nH]c1NNC(C)=O | 100 (≈ 332 µM) | > 100 | > 100 | 50 (≈ 166 µM) | 50 (≈ 166 µM) | > 100 | > 100 | > 100
12 | CCOC(=O)NNc1[nH]c(-c2ccccc2)cc1C(=O)OCC | 12.5 (≈ 39.4 µM) | 3.12 (≈ 9.83 µM) | 6.25 (≈ 19.7 µM) | 6.25 (≈ 19.7 µM) | 12.5 (≈ 39.4 µM) | 25 (≈ 78.8 µM) | 12.5 (≈ 39.4 µM) | 3.12 (≈ 9.83 µM)
13 | CCOC(=O)c1cc(-c2ccccc2)[nH]c1NNC(C)=O | 50 (≈ 174 µM) | 12.5 (≈ 43.5 µM) | 12.5 (≈ 43.5 µM) | 50 (≈ 174 µM) | 100 (≈ 348 µM) | 50 (≈ 174 µM) | > 100 | 12.5 (≈ 43.5 µM)
14 | CCOC(=O)NNc1[nH]c(-c2ccc(Cl)cc2)cc1C(=O)OCC | 50 (≈ 142 µM) | 25 (≈ 71.1 µM) | > 100 | 12.5 (≈ 35.5 µM) | 12.5 (≈ 35.5 µM) | > 100 | > 100 | > 100
